ChEMBL document CHEMBL1146598, “Synthesis and structure-activity relationship of mannose-based peptidomimetics selectively blocking integrin alpha4beta7 binding to mucosal addressin cell adhesion molecule-1” (J Med Chem, 2003)

Legend:
[1] = biological target: T1, Integrin beta-7 (Homo sapiens, UniProt P13612+P26010); experiment: Inhibition of alpha4-beta7 interaction to mucosal addressin cell adhesion molecule-1 (MAdCAM-1) was determined; assay type: functional
T1 sequence (P26010 whole entry): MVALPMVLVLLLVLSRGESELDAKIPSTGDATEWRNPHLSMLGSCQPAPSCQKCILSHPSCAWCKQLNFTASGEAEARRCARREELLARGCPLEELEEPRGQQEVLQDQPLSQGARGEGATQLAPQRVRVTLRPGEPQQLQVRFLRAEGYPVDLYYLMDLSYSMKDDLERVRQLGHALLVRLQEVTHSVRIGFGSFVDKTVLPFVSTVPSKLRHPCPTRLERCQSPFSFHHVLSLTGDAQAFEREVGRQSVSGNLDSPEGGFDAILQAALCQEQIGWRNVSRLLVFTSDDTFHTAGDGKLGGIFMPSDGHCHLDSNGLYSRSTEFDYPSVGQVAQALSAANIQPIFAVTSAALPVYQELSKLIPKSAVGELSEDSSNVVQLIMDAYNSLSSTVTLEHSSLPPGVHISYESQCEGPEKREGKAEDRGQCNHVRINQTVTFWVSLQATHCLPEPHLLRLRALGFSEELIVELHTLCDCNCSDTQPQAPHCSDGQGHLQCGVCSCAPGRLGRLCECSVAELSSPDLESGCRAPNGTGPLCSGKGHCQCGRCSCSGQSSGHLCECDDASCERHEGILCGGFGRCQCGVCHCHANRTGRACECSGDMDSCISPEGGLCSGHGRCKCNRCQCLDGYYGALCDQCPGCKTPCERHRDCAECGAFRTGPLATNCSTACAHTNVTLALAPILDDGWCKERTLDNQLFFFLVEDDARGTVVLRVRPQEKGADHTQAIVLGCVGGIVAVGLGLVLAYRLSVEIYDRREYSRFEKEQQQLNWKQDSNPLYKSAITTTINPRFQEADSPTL
In short: (§1)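 38C13β7 lymphoma cells (α4β7+) labelled with H33342 dye (6 µg/mL), 8 × 10^5 cells/mL in adhesion buffer (Click's RPMI, 1% BSA, 1.0 mM Ca2+/Mg2+). Cells are preincubated with compound 10 min at 37 °C, then adhere 30 min at 37 °C to plates carrying anti-human-IgG-captured MAdCAM-1-IgG from 293T supernatant. Nonadherent cells are removed by inverse centrifugation (50 g, 10 min); readout is fluorimetry; IC50 from curves.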

[2] = In vitro inhibition of 38-beta7 (alpha4-beta7) cell adhesion to mucosal addressin cell adhesion molecule-1.; assay type: functional; in short: as §1
[3] = biological target: Integrin alpha-4/beta-1 (Homo sapiens) (UniProt P05556+P13612); experiment: In vitro inhibition of Jurkat cell (alpha4-beta1) cell adhesion to vascular cell adhesion molecule-1.; assay type: functional, cell-based
In short: (§2)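 Jurkat cells (α4β1+, α4β7−) are Hoechst H33342-labelled (6 µg/mL), then preincubated with compound 10 min at 37 °C at 8 × 10^5 cells/mL. Adhesion runs 30 min at 37 °C to VCAM-IgG (293T transfectant supernatant) captured on donkey anti-human IgG, in RPMI/1% BSA/1 mM Ca2+, Mg2+. Unbound cells are spun off inverted (50 g, 10 min); adhesion is read by fluorescence; IC50 from curves.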

[4] = biological target: Integrin beta-1 (Homo sapiens, UniProt P05556); experiment: Inhibition of alpha4-beta1 interaction to vascular cell adhesion molecule-1 (VCAM-1) was determined; assay type: functional; in short: as §2
Integrin beta-1, sequence (P05556 whole entry): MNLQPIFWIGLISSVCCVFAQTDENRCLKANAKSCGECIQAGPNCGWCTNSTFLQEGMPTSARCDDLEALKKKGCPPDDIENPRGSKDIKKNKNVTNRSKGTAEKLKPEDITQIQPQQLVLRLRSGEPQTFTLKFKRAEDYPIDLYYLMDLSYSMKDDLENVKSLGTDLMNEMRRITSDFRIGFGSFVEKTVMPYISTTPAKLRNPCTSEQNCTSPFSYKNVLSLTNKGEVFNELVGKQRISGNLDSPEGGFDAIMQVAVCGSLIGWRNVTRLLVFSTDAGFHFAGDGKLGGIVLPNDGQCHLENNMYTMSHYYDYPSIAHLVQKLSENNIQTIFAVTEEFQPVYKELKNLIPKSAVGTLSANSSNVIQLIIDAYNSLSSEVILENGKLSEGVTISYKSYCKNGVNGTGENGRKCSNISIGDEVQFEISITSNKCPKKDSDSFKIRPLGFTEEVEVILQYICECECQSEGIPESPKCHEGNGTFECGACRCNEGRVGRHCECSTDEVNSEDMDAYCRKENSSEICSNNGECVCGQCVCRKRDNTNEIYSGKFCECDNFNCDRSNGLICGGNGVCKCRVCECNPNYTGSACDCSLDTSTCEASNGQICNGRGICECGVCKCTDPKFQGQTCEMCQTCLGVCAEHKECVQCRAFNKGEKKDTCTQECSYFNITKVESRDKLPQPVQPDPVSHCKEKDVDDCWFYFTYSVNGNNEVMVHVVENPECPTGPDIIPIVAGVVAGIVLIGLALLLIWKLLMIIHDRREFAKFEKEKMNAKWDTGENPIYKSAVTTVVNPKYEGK

SMILES | IC50 [1] [µM] | Adhesion [2] [%] | Adhesion [3] [%] | IC50 [4] [µM]
CO[C@]12CCCC[C@@]1(OC)OC1[C@H](COCC(C)C)O[C@@H](OCC(=O)O)[C@H](OCc3ccccc3)[C@H]1O2 (stereo in doubt; form 2) [listing 1 of 2 here] | 420 | 15 | – | –
COC1C(COCC(C)C)O[C@@H](OCC(=O)O)C(OCc2ccccc2)[C@H]1OC (stereo not given in full) | – | 100 | 86 | –
CO[C@@]12O[C@@H]3[C@H](OCCO)[C@H](OCC(=O)O)O[C@H](COCC(C)C)[C@H]3O[C@@]1(OC)c1ccccc1-c1ccccc12 | – | 80 | 82 | –
CC[C@H](C)[C@@H]1NC(=O)[C@H](CCC(N)=O)NC(=O)[C@@H](N)CSSC[C@@H](C(=O)O)NC(=O)[C@@H]2CCCN2C(=O)[C@H](CO)NC(=O)[C@H](CC(=O)O)NC1=O | – | – | – | 1440
COC1C(COCC(C)C)O[C@@H](OCC(=O)O)[C@H](OCCO)[C@H]1OC (stereo not given in full) | – | 100 | 100 | –
COC1C(CCC(C)C)O[C@@H](OCC(=O)O)[C@H](OCc2ccccc2)[C@H]1OC (stereo not given in full) | – | 100 | 97 | –
COC12CCCC[C@]1(OC)O[C@H]1C(O2)C(COC(C)C)O[C@@H](OCC(=O)O)[C@@H]1OCc1ccccc1 (stereo in doubt; form 1) [listing 1 of 2 here] | – | 100 | – | –
COC12CCCC[C@]1(OC)O[C@H]1C(O2)C(COC(C)C)O[C@@H](OCC(=O)O)[C@@H]1OCc1ccccc1 (stereo in doubt; form 2) [listing 1 of 2 here] | – | – | 100 | –
COC1C(CC(C)C)O[C@@H](OCC(=O)O)C(OCc2ccccc2)[C@H]1OC (stereo not given in full) | – | 100 | 100 | –
COC12CCCC[C@]1(OC)O[C@H]1C(O2)C(COC(C)C)O[C@@H](OCC(=O)O)[C@@H]1OCc1ccccc1 (stereo in doubt; form 1) [listing 2 of 2 here] | – | – | 100 | –
COC1C(COCC(C)C)O[C@@H](OCC(=O)O)[C@H](OCc2ccccc2)[C@H]1OC (stereo not given in full) | – | 100 | 100 | –
CO[C@@]12O[C@H]3[C@H](O[C@@]1(OC)c1ccccc1-c1ccccc12)[C@@H](COCC(C)C)OC(OCC(=O)O)[C@H]3OCCO (stereo not given in full) | – | 76 | 81 | –
COC1C(CCC(C)C)O[C@@H](OCC(=O)O)C(OCc2ccccc2)[C@H]1OC (stereo not given in full) | – | 100 | 100 | –
COC12CCCC[C@]1(OC)O[C@H]1C(O2)C(COC(C)C)O[C@@H](OCC(=O)O)[C@@H]1OCc1ccccc1 (stereo in doubt; form 2) [listing 2 of 2 here] | – | 76 | – | –
COC1C(CC(C)C)O[C@@H](OCC(=O)O)[C@H](OCc2ccccc2)[C@H]1OC (stereo not given in full) | – | 100 | 100 | –
COC1C(COC(C)C)O[C@@H](OCC(=O)O)C(OCCO)[C@H]1OC (stereo not given in full) | – | 100 | 100 | –
COC1C(COC(C)C)O[C@@H](OCC(=O)O)[C@H](OCCO)[C@H]1OC (stereo not given in full) | – | 100 | 98 | –
COC1C(COC(C)C)O[C@@H](OCC(=O)O)[C@H](OCc2ccccc2)[C@H]1OC (stereo not given in full) | – | 100 | 92 | –
CO[C@]12CCCC[C@@]1(OC)OC1[C@H](COCC(C)C)O[C@@H](OCC(=O)O)[C@H](OCc3ccccc3)[C@H]1O2 (stereo in doubt; form 1) [listing 1 of 2 here] | – | 90 | – | –
CO[C@]12CCCC[C@@]1(OC)OC1[C@H](COCC(C)C)O[C@@H](OCC(=O)O)[C@H](OCc3ccccc3)[C@H]1O2 (stereo in doubt; form 2) [listing 2 of 2 here] | – | – | 77 | –
CC(C)C[C@H](NC(=O)c1cc2ccccc2cn1)C(=O)N[C@@H](CC(=O)O)C(=O)N[C@H](C(N)=O)[C@@H](C)O | 280 | 10 | 10 | –
CO[C@]12CCCC[C@@]1(OC)OC1[C@H](COCC(C)C)O[C@@H](OCC(=O)O)[C@H](OCc3ccccc3)[C@H]1O2 (stereo in doubt; form 1) [listing 2 of 2 here] | – | – | 89 | –
CC[C@H](C)[C@@H]1NC(=O)[C@@H](CCC(N)=O)NC(=O)[C@H](N)CSSC[C@H](C(=O)O)NC(=O)[C@H]2CCCN2C(=O)[C@H](CO)NC(=O)[C@@H](CC(=O)O)NC1=O | – | – | 52 | –
COC1C(COC(C)C)O[C@@H](OCC(=O)O)C(OCc2ccccc2)[C@H]1OC (stereo not given in full) | – | 100 | 86 | –
